This note sets out measurements from ChEMBL document CHEMBL3407426, “Synthesis and biological evaluations of novel endomorphin analogues containing α-hydroxy-β-phenylalanine (AHPBA) displaying mixed μ/δ opioid receptor agonist and δ opioid receptor antagonist activities” (Eur J Med Chem, 2015).

Series [1] has as its system Mus musculus. Briefly: Antinociceptive activity in icv dosed C57BL/6J mouse assessed as latency to withdrawal tail administered first dose for 8 hrs followed by second dose measured after 30 mins by 55 degC warm-water tail withdrawal assay. Type of series: functional. A digest of the protocol: (§1)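 Acute tolerance in the mouse 55 °C warm-water tail-withdrawal test, 15 s cut-off. First i.c.v. dose at time 0 (morphine 3 nmol or test peptide 2 nmol), then a second i.c.v. dose of 0.1–100 nmol 8 h later. Latency read 30 min after the second dose for morphine and 20 min for the peptide. n = 8 mice per point; ED₅₀ with 95% CI by nonlinear regression.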

For series [2], the system named is Mus musculus. Briefly: Antinociceptive activity in icv dosed C57BL/6J mouse assessed as latency to withdrawal tail after 30 mins by 55 degC warm-water tail withdrawal assay. Type of series: functional. A digest of the protocol: (§2)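 Mouse 55 °C warm-water tail-withdrawal test with a baseline latency taken before dosing and a 15 s cut-off. Single i.c.v. injection of 5 µL into the lateral ventricle under light isoflurane. Latency measured at 10-min intervals, with dose–response values taken at peak: 20 min for peptides, 30 min for morphine. Mean % antinociception from 8 mice; ED₅₀ with 95% CI.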

In series [3] the target is Mu-type opioid receptor (Homo sapiens) (UniProt P35372). The series is described as follows: Agonist activity at mu opioid receptor (unknown origin) expressed in HEK293 cells assessed as change in cell morphology at 3.3 uM measured over 30 mins by label free binding assay relative to DAMGO. Format: cell-based. A digest of the protocol: (§3)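 Label-free biosensor (BIND) measuring cell spreading as increase in peak wavelength value. MOR in HEK293 cells, DOR in CHO cells, seeded 2 × 10⁴/well on fibronectin/collagen/albumin-coated plates and incubated overnight. Assay buffer was HBSS with 0.5–1% DMSO, equilibrated 30 min at room temperature before a baseline read. Compound added to a final 3.3 µM and read over 30 min. Response given as % of DAMGO 300 nM (MOR, n = 2) or DPDPE 10 nM (DOR, n = 4).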
Chain of Mu-type opioid receptor (Homo sapiens) (P35372 whole entry): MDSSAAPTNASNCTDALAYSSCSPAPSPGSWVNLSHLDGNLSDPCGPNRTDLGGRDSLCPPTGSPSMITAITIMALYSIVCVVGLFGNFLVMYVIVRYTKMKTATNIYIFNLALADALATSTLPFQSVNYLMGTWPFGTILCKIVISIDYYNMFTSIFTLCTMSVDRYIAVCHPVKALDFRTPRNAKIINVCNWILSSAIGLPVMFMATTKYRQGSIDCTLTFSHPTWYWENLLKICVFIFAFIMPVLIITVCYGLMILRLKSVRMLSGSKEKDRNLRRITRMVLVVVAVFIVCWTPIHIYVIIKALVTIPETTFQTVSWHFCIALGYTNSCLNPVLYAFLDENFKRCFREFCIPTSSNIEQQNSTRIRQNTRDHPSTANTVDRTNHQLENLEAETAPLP

Series [4] in a line: Half life in rat brain homogenate at 10 uM. Format: ADME, tissue-based. A digest of the protocol: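 Peptide at a final 10 µM in rat brain homogenate (protein 21.2 mg/mL), incubated at 37 °C. Aliquots quenched in acetonitrile with internal standard in triplicate, centrifuged, and analysed by LC-MS/MS in MRM mode. Half-life from pseudo-first-order loss of the analyte/internal-standard ratio; mean of at least three experiments ± SEM.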

Series [5] deals with Mus musculus. Briefly: Inhibition of kappa opioid receptor agonist U50,488-induced antinociceptive activity in C57BL/6J mouse assessed as latency to withdrawal tail at 30 nmol, icv administered 90 mins prior to U50,488 treatment measured after 40 mins by 55 degC warm-water tail withdrawal assay. Format: functional, organism-based. A digest of the protocol:
(§4)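 C57BL/6J mice given 30 nmol i.c.v. 90 min before morphine 10 mg/kg i.p., U50,488 10 mg/kg i.p., or SNC-80 100 nmol i.c.v. Tail-withdrawal at 55 °C measured 40 min after the agonist. n = 8 mice; Student's t-test.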

Series [6] has as its system Mus musculus. The series is described as follows: Inhibition of delta opioid receptor agonist SNC-80-induced antinociceptive activity in C57BL/6J mouse assessed as latency to withdrawal tail at 30 nmol, icv administered 90 mins prior to SNC-80 treatment measured after 40 mins by 55 degC warm-water tail withdrawal assay. Type of series: functional, organism-based. The procedure, abridged:
as §4

Series [7] concerns Mus musculus. Briefly: Inhibition of mu opioid receptor agonist morphine-induced antinociceptive activity in C57BL/6J mouse assessed as latency to withdrawal tail at 30 nmol, icv administered 90 mins prior to morphine treatment measured after 40 mins by 55 degC warm-water tail withdrawal assay. Format: functional, organism-based. A digest of the protocol:
as §4

Series [8] deals with Mus musculus. Briefly: Antinociceptive activity in icv dosed C57BL/6J mouse assessed as latency to withdrawal tail after 20 mins by 55 degC warm-water tail withdrawal assay. Type of series: functional. The procedure, abridged:
as §2

The target in series [9] is Delta-type opioid receptor (Rattus norvegicus, UniProt P33533). Briefly: Displacement of [3H]DPDPE from rat cortex delta opioid receptor after 2.5 hrs by liquid scintillation counting analysis.
Chain of Delta-type opioid receptor (Rattus norvegicus, UniProt P33533) (P33533 whole entry): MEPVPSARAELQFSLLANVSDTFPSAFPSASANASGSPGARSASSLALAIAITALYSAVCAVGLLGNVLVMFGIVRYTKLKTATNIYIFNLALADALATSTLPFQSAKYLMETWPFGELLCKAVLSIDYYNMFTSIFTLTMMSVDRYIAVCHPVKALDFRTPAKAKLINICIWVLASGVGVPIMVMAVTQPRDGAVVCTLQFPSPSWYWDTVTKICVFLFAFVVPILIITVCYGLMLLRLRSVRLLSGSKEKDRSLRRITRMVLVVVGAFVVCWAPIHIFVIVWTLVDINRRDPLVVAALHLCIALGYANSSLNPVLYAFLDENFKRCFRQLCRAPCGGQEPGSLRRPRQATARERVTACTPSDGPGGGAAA
Series [10] relates to Mus musculus. The series is described as follows: Antinociceptive activity in wild type C57BL/6J mouse assessed as latency to withdrawal tail at 30 nmol, icv treated with delta opioid receptor anatgonist naltrindole for 20 mins prior to compound addition measured after 30 mins by 55 degC warm-water tail withdrawal assay. Type of series: functional, organism-based. A digest of the protocol: (§5)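 Tail-withdrawal test at 55 °C, read 30 min after i.c.v. dosing (100 or 30 nmol), in MOR KO or KOR KO mice. Wild-type C57BL/6J mice were instead pretreated with naltrindole 20 mg/kg, route given as i.p. in the methods and s.c. in the legend, 20 min before dosing. n = 8 mice; one-way ANOVA with Tukey's test.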

Series [11] deals with T1, Delta-type opioid receptor (Homo sapiens, UniProt P41143). The series is described as follows: Agonist activity at delta opioid receptor (unknown origin) expressed in CHO cells assessed as change in cell morphology measured over 30 mins by label free binding assay. Type of series: cell-based. A digest of the protocol:
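DOR-expressing CHO cells on coated plates in a label-free BIND biosensor, with the increase in peak wavelength value read over 30 min after compound addition. HBSS buffer with 0.5–1% DMSO, baseline read first. Points are means of two separate assays.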

For series [12], the system named is Mus musculus. Briefly: Antinociceptive activity in C57BL/6J mouse assessed as latency to withdrawal tail at 100 nmol, icv measured up to 80 mins by 55 degC warm-water tail withdrawal assay. Format: functional, organism-based. The procedure, abridged: as §2
Series [13] deals with Mus musculus. Briefly: Antinociceptive activity in icv dosed C57BL/6J mouse assessed as latency to withdrawal tail administered first dose for 8 hrs followed by second dose measured after 20 mins by 55 degC warm-water tail withdrawal assay. Format: functional. The procedure, abridged:
as §1

The target in the next series is Mu-type opioid receptor (Rattus norvegicus, UniProt P33535). Briefly: Displacement of [3H]DAMGO from rat cortex mu opioid receptor after 30 mins by liquid scintillation counting analysis. A digest of the protocol:
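Rat cortex membranes prepared in 50 mM Tris pH 7.4, spun 16,500 rpm for 10 min, and incubated 30 min at 37 °C. Competition against [³H]DAMGO. Assay ended by filtration on BSA-soaked GF/B filters. Ki values are means of two experiments.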
A general note: Loss of bound radioactivity is the signal in a displacement assay; it reports binding, not function.

Series [14] deals with Mus musculus. The series is described as follows: Antinociceptive activity in kappa opioid receptor knock out mouse assessed as latency to withdrawal tail at 30 nmol, icv after 30 mins by 55 degC warm-water tail withdrawal assay. Type of series: functional, organism-based. The procedure, abridged: as §5
Series [15] concerns the target T1, Delta-type opioid receptor. Briefly: Agonist activity at delta opioid receptor (unknown origin) expressed in CHO cells assessed as inhibition of forskolin-induced cAMP production at 500 nM after 30 mins by europium cryptate/d2 dye-based FRET analysis relative to DPDPE. Type of series: functional, cell-based. The procedure, abridged:
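DOR-expressing CHO cells, 20,000/well, exposed to test compound at 500 nM with 4 µM forskolin in PBS containing 1 mM IBMX for 30 min at room temperature. Cells then lysed with Europium cryptate and d2 acceptor reagents for 1 h, and cAMP read by FRET. Expressed as % of the 500 nM DPDPE response, n = 4.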
For orientation: cAMP levels reflect the balance of adenylyl cyclase and phosphodiesterase activity.

The subject of series [16] is Mus musculus. Briefly: Antinociceptive activity in mu opioid receptor knock out mouse assessed as latency to withdrawal tail at 30 nmol, icv after 30 mins by 55 degC warm-water tail withdrawal assay. Format: functional, organism-based. A digest of the protocol: as §5
Series [17] has as its system Mus musculus. Briefly: Toxicity in C57BL/6J mouse assessed as impairment of locomotor co-ordination at 100 nmol, icv administered 15 mins prior to assessment in accelerated speed trials measured over 60 mins by rotorod test. Format: organism-based. The conditions noted are these: in vivo, icv_or_intrathecal, 1 h. A digest of the protocol:
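Rotorod test after seven habituation trials, the last used as baseline. Mice given vehicle (50% DMSO) or 100 nmol i.c.v. Latency to fall recorded over 60 min and expressed as % change from baseline per 10 min. 8–18 mice; two-way ANOVA.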
A general note: In the rotarod test animals must keep their balance on a rotating rod.

For series [18], the target named is T1, Delta-type opioid receptor. The series is described as follows: Agonist activity at delta opioid receptor (unknown origin) expressed in CHO cells assessed as change in cell morphology at 3.3 uM measured over 30 mins by label free binding assay relative to DPDPE. Format: cell-based. A digest of the protocol: as §3
In series [19] the test system is Mus musculus. Briefly: Antinociceptive activity in kappa opioid receptor knock out mouse assessed as latency to withdrawal tail at 100 nmol, icv after 30 mins by 55 degC warm-water tail withdrawal assay. Format: functional, organism-based. A digest of the protocol:
as §5

For series [20], the system named is Mus musculus. The series is described as follows: Antinociceptive activity in mu opioid receptor knock out mouse assessed as latency to withdrawal tail at 100 nmol, icv after 30 mins by 55 degC warm-water tail withdrawal assay. Type of series: functional, organism-based. The procedure, abridged:
as §5

Series [21] deals with Mus musculus. The series is described as follows: Antinociceptive activity in wild type C57BL/6J mouse assessed as latency to withdrawal tail at 100 nmol, icv treated with delta opioid receptor anatgonist naltrindole for 20 mins prior to compound treatment measured after 30 mins by 55 degC warm-water tail withdrawal assay. Type of series: functional, organism-based. The procedure, abridged:
as §5

The source made the active and inactive calls. Where a SMILES comes first, the peptide text is derived from it. [ ]: non-standard residue; d: D form. ξ: configuration not given here. Dmt = Cc1cc(O)cc(C)c1C[C@H](N)C(=O)O; ξTiq(1-COOH) = O=C(O)C1NCCc2ccccc21 A value given as a limit tells only on which side of the number the result lay.

T1 sequence (P41143 whole entry): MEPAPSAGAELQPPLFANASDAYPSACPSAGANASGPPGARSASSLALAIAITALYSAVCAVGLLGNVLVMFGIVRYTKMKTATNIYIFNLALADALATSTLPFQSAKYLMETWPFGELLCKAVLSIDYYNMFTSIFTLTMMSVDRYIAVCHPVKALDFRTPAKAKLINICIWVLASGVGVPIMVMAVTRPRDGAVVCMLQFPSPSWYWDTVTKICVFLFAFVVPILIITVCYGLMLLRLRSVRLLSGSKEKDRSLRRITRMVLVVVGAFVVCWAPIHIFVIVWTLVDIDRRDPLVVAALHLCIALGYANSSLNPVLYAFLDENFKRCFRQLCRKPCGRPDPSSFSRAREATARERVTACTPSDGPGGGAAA
Chain of Mu-type opioid receptor (P33535 whole entry): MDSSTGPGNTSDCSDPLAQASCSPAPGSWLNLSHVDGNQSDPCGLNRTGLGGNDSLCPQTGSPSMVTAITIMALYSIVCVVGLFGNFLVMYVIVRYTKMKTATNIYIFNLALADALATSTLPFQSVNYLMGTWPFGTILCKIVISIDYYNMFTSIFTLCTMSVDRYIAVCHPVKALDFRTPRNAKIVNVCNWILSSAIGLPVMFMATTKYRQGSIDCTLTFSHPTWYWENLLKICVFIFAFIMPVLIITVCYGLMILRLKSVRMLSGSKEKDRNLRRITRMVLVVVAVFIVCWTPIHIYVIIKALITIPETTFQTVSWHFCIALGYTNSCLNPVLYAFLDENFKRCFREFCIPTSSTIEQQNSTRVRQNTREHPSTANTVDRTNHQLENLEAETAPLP

With `CN1CC[C@]23c4c5ccc(O)c4O[C@H]2[C@@H](O)C=C[C@H]3[C@H]1C5` [MORPHINE], the ED50 turned out to be 22.5 nmol in the series on Mus musculus [1] and 2.35 nmol in the series with Mus musculus [2]. Besides, the Activity entry with Mus musculus [2] was “Dose-dependent effect”.

Consider `Cc1cc(O)cc(C)c1C[C@H](N)C(=O)N1CCc2ccccc2C1C(=O)N[C@@H](Cc1ccccc1)[C@@H](O)C(=O)N[C@@H](Cc1ccccc1)C(N)=O` (stereo partly drawn), for which the Activity was 42% in [3], “Dose-dependent effect” with Mus musculus [8], “Non-toxic” with Mus musculus [17] and 30% in series [18]. Besides, the half-life – broadly, how long it takes for the measured level to halve – at 10 µM in series [4] was above 120 min. The inhibition result in the series with Mus musculus [5] and in the series on Mus musculus [7] was “inactive” throughout. Further, in the series on Mus musculus [6], the inhibition (usually the percentage by which the read-out fell short of the control) was “Active”. Besides, the ED50 with Mus musculus [8] is reported as 1.98 nmol; in the series on Mus musculus [13], 0.86 nmol. Further, the Ki (commonly the dissociation constant of the complex between target and ligand, obtained from inhibition or displacement) in series [9] is 0.7 nM; at Mu-type opioid receptor it was 8 nM. The outcome in the series on Mus musculus [10], with Mus musculus [14] and in the series on Mus musculus [16] was inactive. Moreover, the EC50 (in general, the midpoint of the concentration-response curve) in [11] was determined as 23 nM. Moreover, in the series on Mus musculus [12], the outcome was Active. In addition, in series [15], the inhibition stood at 66%.

As to `Cc1cc(O)cc(C)c1C[C@H](N)C(=O)N1CCc2ccccc2C1C(=O)N[C@@H](Cc1ccccc1)C(=O)N[C@@H](Cc1ccccc1)C(N)=O` (stereo partly drawn) (H-[Dmt][ξTiq(1-COOH)]FF-NH2), the Activity was 61% in series [3], “Dose-dependent effect” in the series on Mus musculus [8], “Toxic” with Mus musculus [17] and 46% in series [18]. The compound also displayed a half-life at 10 µM in series [4] of 6.11 min. Further, the result in the series with Mus musculus [19], in the series on Mus musculus [20] and in the series with Mus musculus [21] was inactive. Also, the ED50 in the series on Mus musculus [8] is recorded as 21.7 nmol. Also, the Ki was found to be 2 nM in [9] and 5 nM at Mu-type opioid receptor. Moreover, the inhibition in series [15] was determined as 73%.
